A selection: hits, their analogues and other compounds. The true share with any hit is near 3.2%.
TRPML3 agonist = activates the human TRPML3 channel | Q8TDD5 | HEK293 TRPML3-YFP, Fluo-8 calcium fluorescence; 100% = the carbachol control signal | activation, % at 3 µM | hit rate 0.29% among 220,000;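 active = activation above its plate's cutoff, the mean activation of the plate's test wells plus 3 SD, cut at about 12% in these data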;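 also: 0% = DMSO only wells and 100% = carbachol wells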
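Test system – HEK293 line with stable expression of human TRPML3-YFP channel · Control set – carbachol 87 µM final as high control (100%), DMSO as low control (0%) · Signal – Fluo-8 calcium dye fluorescence, ex 470-495, em 515-575 nm · Incubation – 1-h 37 °C dye load, 5-s basal, 120-s post-compound reads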
OX1R antag-1 = blocks the human orexin 1 receptor | OX1R-expressing cells, FRET antagonist read-out | inhibition, % at 6.6 µM | hit rate 1.8% among 330,000; in the data active = inhibition mostly above about 38%, no sharp cut-off; inactive = mostly below about 40%;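 also: 0% = agonist challenge alone and 100% = reference antagonist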
Target sequence (O43613 whole entry, looked up): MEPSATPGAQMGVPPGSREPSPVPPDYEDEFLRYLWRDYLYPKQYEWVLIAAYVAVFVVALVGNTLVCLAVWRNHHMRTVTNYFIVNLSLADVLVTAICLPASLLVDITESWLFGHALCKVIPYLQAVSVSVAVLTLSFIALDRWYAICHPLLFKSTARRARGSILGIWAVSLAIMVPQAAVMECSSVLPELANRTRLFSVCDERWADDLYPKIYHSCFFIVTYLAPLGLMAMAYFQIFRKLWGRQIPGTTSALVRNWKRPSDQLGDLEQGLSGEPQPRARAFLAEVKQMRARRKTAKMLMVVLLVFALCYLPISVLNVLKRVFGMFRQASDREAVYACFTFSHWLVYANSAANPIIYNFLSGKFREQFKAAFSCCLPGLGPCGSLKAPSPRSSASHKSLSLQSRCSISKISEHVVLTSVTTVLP
GPR7 antagonist = blocks human GPR7 receptor signaling; P48145; GPR7-expressing cells, fluorescence antagonist assay; inhibition, % at 4.4 µM; hit rate 1.1% among 290,000; AID 1861; in the data active = inhibition above about 16%, passing the limit was not always enough;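 also: cells stimulated with the agonist NPW; 0% = agonist with vehicle and 100% = vehicle without agonist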
Target sequence (P48145 whole entry, looked up): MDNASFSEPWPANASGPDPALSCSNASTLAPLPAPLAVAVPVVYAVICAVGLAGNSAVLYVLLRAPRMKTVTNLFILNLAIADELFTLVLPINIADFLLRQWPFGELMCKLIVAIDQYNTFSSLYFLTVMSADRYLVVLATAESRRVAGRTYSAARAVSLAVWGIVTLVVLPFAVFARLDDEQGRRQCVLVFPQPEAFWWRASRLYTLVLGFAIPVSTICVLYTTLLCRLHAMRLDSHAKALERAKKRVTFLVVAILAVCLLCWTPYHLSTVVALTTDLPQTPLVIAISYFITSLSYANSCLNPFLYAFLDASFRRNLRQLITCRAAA
CHO parental Ca = signal in parental CHO cells, OX1R antagonist counter-screen | AID 463079 | parental CHO-K1, ATP-induced calcium, Fluo-8 fluorescence | inhibition, % at 5.6 µM | hit rate 0.63% among 330,000;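 active = inhibition above that plate's mean sample inhibition plus 3 SD, cut at about 26% in these data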;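 also: 0% = ATP-challenged DMSO wells and 100% = DMSO wells without ATP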
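Test system: parental CHO cells; detection: calcium-sensitive Fluo-8 fluorescence; evaluation: percent inhibition of calcium signal; also added: ATP as calcium-mobilizing challenge; repeats: one well per compound; control set: ATP-challenged DMSO wells low, unchallenged DMSO wells high; compound: single nominal dose of 5.6 µM per compound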
zfTRPN1 agonist = zebrafish TRPN1 (NompC) channel agonism. HEK293 zebrafish TRPN1-YFP, Fluo-8 calcium fluorescence; 100% = response to 87 µM carbachol. activation, % at 3 µM. hit rate 0.18% among 220,000;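 active = activation above its plate's cutoff, the mean activation of test wells on that plate plus 3 SD, cut at about 19% in these data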;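 also: 0% = DMSO alone and 100% = 87 µM carbachol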
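Material: zebrafish TRPN1-YFP in HEK293 cells; Doses: single test compound dose, 3 µM nominal, 0.3% DMSO; Timing: dye loading 1 h at 37 °C, then 30 min room temperature; Technique: intracellular calcium fluorescence with Fluo-8; Benchmarks: high carbachol 87 µM, low DMSO alone.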
OX1R antag-2 = blocks the human orexin 1 receptor; O43613; CHO/OX1R cells, Fluo-8 calcium fluorescence, orexin A; inhibition, % at 5 µM; hit rate 0.43% among 330,000; AID 434989;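 active = inhibition above its plate's threshold, mean inhibition of all tested compounds on the plate plus 3 SD, cut at about 37% in these data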;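 also: 0% = orexin A challenge wells and 100% = SB-334867-A antagonist wells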
GPR7 antag conf = human GPR7 antagonism, confirmation assay; shares compounds with GPR7 antagonist; GPR7-expressing cells, calcium fluorescence antagonist mode; inhibition, % at 4.4 µM; hit rate 52% among 2,400; AID 1952; in the data active = inhibition above about 24%;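 also: stimulated with the GPR7 agonist NPW; 0% = agonist plus vehicle and 100% = vehicle alone without agonist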
MCHR1 antag = antagonizes human MCHR1, a GPR7 antagonist counter-screen; shares compounds with GPR7 antagonist; MCHR1-expressing cells, fluorescence antagonist assay; inhibition, % at 4.4 µM; hit rate 62% among 2,400; AID 2148; in the data active = inhibition above about 22%;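 also: 0% = vehicle with agonist and 100% = vehicle without agonist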
The depositor's hits bear a star; . = no result shown.

SMILES	TRPML3 agonist	OX1R antag-1	GPR7 antagonist	CHO parental Ca	zfTRPN1 agonist	OX1R antag-2	GPR7 antag conf	MCHR1 antag
COc1ccc(S(=O)(=O)N2CCCN(CC(=O)Nc3ccccc3F)CC2)cc1	.	21.8	29.9*	-16.5	.	-10.7	3.7	41.7*
N=c1c(C(=O)NC2CCCCC2)cc2c(=O)n3ccccc3nc2n1CC1CCCO1 (stereo unspecified)	.	60.3*	21.1*	-6.3	.	-13.0	27.1*	18.7
Cc1cccc(OCC(=O)Nc2ccc3oc(=O)ccc3c2)c1	.	21.6	36.3*	10.0	.	8.1	32.6*	36.1*
CCCCn1c(N)c(N(CC)C(=O)CSc2nnnn2-c2cc(C)ccc2C)c(=O)[nH]c1=O	0.0	-2.2	23.3*	-6.5	-2.7	-16.0	-8.5	-9.7
Cc1cc(C(=O)C(C)OC(=O)c2cnccn2)c(C)n1-c1ccccc1 (stereo unspecified)	.	21.2	.	5.2	.	-11.4	.	.
Cc1cccc(OCCNc2ccc([N+](=O)[O-])cn2)c1	-0.7	25.1	32.2*	1.3	-2.8	-5.1	48.2*	38.9*
O=C(COc1ccc(C(=S)N2CCOCC2)cc1)Nc1ccccc1C(F)(F)F	-0.4	6.1	-6.4	-6.1	-0.4	-6.3	.	.
CCCCN(C(=O)CSc1ncnc2sccc12)c1c(N)n(Cc2ccccc2)c(=O)[nH]c1=O	.	22.1	.	-17.7	.	-18.1	.	.
Cc1ccc(Oc2ccc(S(=O)(=O)Nc3ccc(C(=O)O)cc3)cc2)cc1	.	6.5	.	-1.6	.	25.2	.	.
CC1CCc2onc(C(=O)O)c2C1 (stereo unspecified)	0.6	9.2	24.1*	5.6	1.7	-1.8	9.5	-4.1
CC(C(=O)c1ccccc1)[n+]1cccc(Br)c1 (stereo unspecified)	.	-5.4	-0.9	6.6	.	3.0	.	.
CCCN(C(=O)COC(=O)CCOc1ccccc1C)c1c(N)n(Cc2ccccc2)c(=O)[nH]c1=O	.	-3.4	-21.2	-13.7	.	-8.0	.	.
CC(=O)c1ccc(NC(=O)C(C)N(C)CC(=O)Nc2ccc(N3CCOCC3)cc2)cc1 (stereo unspecified)	0.3	33.9	25.6*	-7.6	1.4	-19.1	12.5	-1.0
CCc1nn(CC(=O)N2CCN(CC)CC2)c(=O)c2cc3sccc3n12	.	18.9	21.3*	-6.9	.	-25.7	-9.4	-2.6
CN1CCC(NC(=O)c2cc(-c3cccc(Br)c3)nc3ccccc23)CC1	.	11.6	42.1*	-16.5	.	-1.1	36.9*	31.8*
Cc1cc(=O)n2[nH]c(CCC(=O)O)nc2n1	1.0	7.9	-0.6	0.7	-0.5	-4.3	.	.
COc1cc(/C=N/n2nnnc2Nc2ccccc2)cc(OC)c1OC	-0.4	17.3	5.3	-6.9	1.6	-22.7	.	.
O=C(O)CCCN1C(=O)c2cccc3cccc(c23)C1=O	.	46.1	-6.5	-4.0	.	-4.1	.	.
CCCCNc1c2c3c(cccc3n(C)c1=O)C(=O)c1ccccc1-2	46.2*	11.6	21.0*	77.0*	81.3*	91.2*	64.7*	81.4*
S=C(Nc1ccc(Cl)c(Cl)c1)NC1CCN(Cc2ccccc2)CC1	4.2	0.5	32.9*	92.9*	7.1	95.6*	70.1*	94.4*
O=C(CSc1ncnc2c1cnn2-c1ccccc1)NCC1CCCO1 (stereo unspecified)	.	22.8	.	-14.5	.	-21.3	.	.
CCOc1ccc(NC(=O)CCn2c(=S)oc3ccccc32)cc1	.	0.6	35.0*	-10.6	.	-24.4	10.3	6.1
CCC(c1nnnn1Cc1ccc(F)cc1)N1CCN(C2CCCCC2)CC1 (stereo unspecified)	0.1	36.4	45.8*	-22.0	0.4	-2.5	43.4*	29.0*
C/C(CC(=O)Nc1ccc2c(c1)OCCO2)=N\NC(=O)c1ccc([N+](=O)[O-])cc1Cl	.	64.2	34.0*	-3.8	.	7.6	-5.3	-1.5
CCN1CCN(CCNC(=O)c2ccc(/C=C3/Sc4ccccc4N(Cc4ccccc4C)C3=O)cc2)CC1	7.5	.	26.4*	.	13.0	.	82.8*	90.8*
SMILES	TRPML3 agonist	OX1R antag-1	GPR7 antagonist	CHO parental Ca	zfTRPN1 agonist	OX1R antag-2	GPR7 antag conf	MCHR1 antag
O=C(OCC(=O)N1CCN(S(=O)(=O)c2ccc(Cl)cc2)CC1)C1CC1	.	4.2	.	-3.8	.	-0.5	.	.
O=C(Nc1nc2ccccc2s1)c1ccc(OCC2CCCO2)cc1 (stereo unspecified)	2.6	12.2	3.3	-23.1	7.6	-20.1	.	.
O=C(Cc1ccccc1)Nc1ccccc1N1CCOCC1	1.0	16.4	6.3	-10.2	-1.5	-15.5	.	.
CCOc1ccc(N/C(N)=N/c2nc(C)cc(C)n2)cc1	.	-0.1	98.8*	49.1*	.	57.6*	93.6*	97.4*
CSc1cccc(NC(=O)Cc2ccccc2[N+](=O)[O-])c1	0.1	18.1	26.8*	5.0	-0.7	-16.0	-8.8	7.7
Cc1ccc(C)c(N/C(N)=N/c2nc(C)cc(C)n2)c1	20.8*	9.2	61.1*	25.6	35.8*	70.0*	66.2*	71.1*
COc1ccc(CCn2c(SCCN3CCCCC3)nc3ccccc3c2=O)cc1OC	-0.2	7.7	35.5*	-15.2	-1.3	-40.2	30.5*	35.4*
COc1ccc(-c2cc(C(=O)N(C)Cc3ccccc3)no2)cc1OC	-0.8	23.0	30.5*	-0.9	-0.4	-25.5	-5.0	-23.6
COn1c(C)c(C(C)=O)c2c3no[n+]([O-])c3ccc21	0.2	22.1	-8.2	-11.6	1.2	-6.1	.	.
COC(=O)c1ccc(/C=N/NC(=O)CC(=O)NCc2cccnc2)cc1	0.7	18.9	-1.5	-4.7	0.5	-16.9	.	.
Cc1cc(NC(=O)CSc2nnc(COc3ccccc3)n2Cc2ccco2)no1	-0.1	6.4	9.3	-9.5	-0.5	-12.1	.	.
S=C(Nc1ccc2nsnc2c1)NC1CCCCC1	0.6	31.9	-5.4	-5.6	1.0	-9.2	.	.
CCN1CCN(c2ccc(S(=O)(=O)N3CCCCC3)cc2NC(=O)COc2ccc(Cl)c(C)c2)CC1	.	2.8	23.3*	-7.9	.	-24.2	51.0*	43.2*
COc1ccc(NC(=O)CCc2nnc3ccc(N4CCN(c5cccc(OC)c5)CC4)nn23)cc1	.	8.9	24.6*	-22.9	.	-14.0	0.7	33.4*
CCCCN(C(=O)C(C)(C)Oc1ccc(Cl)cc1)c1c(N)n(CCC)c(=O)[nH]c1=O	.	2.3	.	-9.9	.	-13.9	.	.
NC(=O)c1cc(Cc2ccccc2)sc1NC(=O)c1ccco1	-0.3	25.7	-15.3	-18.8	2.8	-14.8	.	.
